Test results reported in ChEMBL document CHEMBL3045693, “Metabolism of diethofencarb (isopropyl 3,4-diethoxyphenylcarbamate) in rats: identification of metabolites in urine” (J Agric Food Chem, 2004).

How the values were obtained:
Settings in all cases: in vivo, 24 h
[1] = Drug excretion in Rattus norvegicus CD Sprague-Dawley (rat) urine assessed as N-(3-ethoxy-4- hydroxyphenyl)acetamide at 300 mg/5ml, po daily for 4 consecutive days measured within 1 day after final dose by NMR/MS analysis; format: ADME, organism-based
In short: (§1)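 Male CD (Sprague-Dawley) rats, 11 weeks old (n=4), housed individually in glass metabolism cages separating urine and feces. [phenyl-14C]-labelled compound given by gastric probe in corn oil at 300 mg/5 mL/kg daily for 4 days. Urine from the day after the last dose: aqueous layer hydrolysed with sulfatase (with β-glucuronidase activity) in 0.2 M acetate pH 5.0, 37 °C, 19 h. Ethyl acetate extraction, then HPLC/TLC purification and NMR/ESI-MS identification.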

[2] = Drug excretion in Rattus norvegicus CD Sprague-Dawley (rat) urine assessed as 2-acetamino-3-{3-ethoxy-2-hydroxy-5-[(isopropoxycarbonyl) amino]phenylthio}propionic acid at 300 mg/5ml, po daily for 4 consecutive days measured within 1 day after final dose by NMR/MS analysis; format: ADME, organism-based; in short: as §1
[3] = Drug excretion in Rattus norvegicus CD Sprague-Dawley (rat) urine assessed as (4-acetamino-2-ethoxyphenoxy) acetic acid at 300 mg/5ml, po daily for 4 consecutive days measured within 1 day after final dose by NMR/MS analysis; format: ADME, organism-based; in short: as §1
[4] = Drug excretion in Rattus norvegicus CD Sprague-Dawley (rat) urine assessed as 3-(3-ethoxy-4-hydroxyphenyl)-4-hydroxy-5-methyloxazolidin- 2-one at 300 mg/5ml, po daily for 4 consecutive days measured within 1 day after final dose by NMR/MS analysis; format: ADME, organism-based; in short: as §1
[5] = Drug excretion in Rattus norvegicus CD Sprague-Dawley (rat) urine assessed as N-(3-ethoxy-4-hydroxyphenyl)-2-hydroxyacetamide at 300 mg/5ml, po daily for 4 consecutive days measured within 1 day after final dose by NMR/MS analysis; format: ADME, organism-based; in short: as §1
[6] = Drug excretion in Rattus norvegicus CD Sprague-Dawley (rat) urine assessed as 2-acetamino-3-{4-ethoxy-3-hydroxy-2-[(isopropoxycarbonyl)amino]phenylthio}propionic acid at 300 mg/5ml, po daily for 4 consecutive days measured within 1 day after final dose by NMR/MS analysis; format: ADME, organism-based; in short: as §1
[7] = Drug excretion in Rattus norvegicus CDSprague-Dawley (rat) urine assessed as isopropyl 3-ethoxy-4- hydroxy-5-(methylthio) carbanilate at 300 mg/5ml, po daily for 4 consecutive days measured within 1 day after final dose by NMR/MS analysis; format: ADME, organism-based, CD Sprague-Dawley; in short: as §1
[8] = Drug excretion in Rattus norvegicus CD Sprague-Dawley (rat) urine assessed as 2-acetamino- 3-[5-acetamino-3-ethoxy-2-hydroxyphenylthio]propionic acid at 300 mg/5ml, po daily for 4 consecutive days measured within 1 day after final dose by NMR/MS analysis; format: ADME, organism-based; in short: as §1
[9] = Drug excretion in Rattus norvegicus CD Sprague-Dawley (rat) urine assessed as 1-hydroxypropan-2-yl 3-ethoxy-4-hydroxycarbanilate at 300 mg/5ml, po daily for 4 consecutive days measured within 1 day after final dose by NMR/MS analysis; format: ADME, organism-based; in short: as §1
[10] = Drug excretion in Rattus norvegicus CD Sprague-Dawley (rat) urine assessed as N-(3-ethoxy-4-hydroxy-5-methylsulfinylphenyl) acetamide at 300 mg/5ml, po daily for 4 consecutive days measured within 1 day after final dose by NMR/MS analysis; format: ADME, organism-based; in short: as §1
[11] = Drug excretion in Rattus norvegicus CD Sprague-Dawley (rat) urine assessed as 2-{2-ethoxy-4-[(isopropoxycarbonyl)amino]- phenoxy}acetic acid at 300 mg/5ml, po daily for 4 consecutive days measured within 1 day after final dose by NMR/MS analysis; format: ADME, organism-based; in short: as §1

Measured: Drug excretion

CCOc1ccc(NC(=O)OC(C)C)cc1OCC [DIETHENOFENCARB]
Active: all assays above
